These results are taken from ChEMBL document CHEMBL4043227, “Novel xanthone-polyamine conjugates as catalytic inhibitors of human topoisomerase IIα” (Bioorg Med Chem Lett, 2017).

The source made the active and inactive calls. The rule behind the calls is not given here. A value given as a limit tells only on which side of the number the result lay.

The term IC50 denotes the point on the concentration scale where inhibition reaches its midpoint.

The target of series [1] is T1, DNA topoisomerase 2-alpha (Homo sapiens, UniProt P11388). Put plainly: Inhibition of recombinant human topoisomerase-2alpha expressed in Saccharomyces cerevisiae JEL1 harboring topoisomerase1 deletion mutant assessed as reduction in etoposide induced enzyme-mediated DNA cleavage up to 10 uM by ethidium bromide staining based agarose gel electrophoresis. In outline: (§1)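 Competition assay: 5-100 µM xanthone (one compound only up to 10 µM, for solubility) is added with 100 µM etoposide. Enzyme double-strand break levels are expressed relative to etoposide alone, set to 100%. Mean ± SD of 2-3 independent experiments.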
Target sequence in this assay (P11388 whole entry): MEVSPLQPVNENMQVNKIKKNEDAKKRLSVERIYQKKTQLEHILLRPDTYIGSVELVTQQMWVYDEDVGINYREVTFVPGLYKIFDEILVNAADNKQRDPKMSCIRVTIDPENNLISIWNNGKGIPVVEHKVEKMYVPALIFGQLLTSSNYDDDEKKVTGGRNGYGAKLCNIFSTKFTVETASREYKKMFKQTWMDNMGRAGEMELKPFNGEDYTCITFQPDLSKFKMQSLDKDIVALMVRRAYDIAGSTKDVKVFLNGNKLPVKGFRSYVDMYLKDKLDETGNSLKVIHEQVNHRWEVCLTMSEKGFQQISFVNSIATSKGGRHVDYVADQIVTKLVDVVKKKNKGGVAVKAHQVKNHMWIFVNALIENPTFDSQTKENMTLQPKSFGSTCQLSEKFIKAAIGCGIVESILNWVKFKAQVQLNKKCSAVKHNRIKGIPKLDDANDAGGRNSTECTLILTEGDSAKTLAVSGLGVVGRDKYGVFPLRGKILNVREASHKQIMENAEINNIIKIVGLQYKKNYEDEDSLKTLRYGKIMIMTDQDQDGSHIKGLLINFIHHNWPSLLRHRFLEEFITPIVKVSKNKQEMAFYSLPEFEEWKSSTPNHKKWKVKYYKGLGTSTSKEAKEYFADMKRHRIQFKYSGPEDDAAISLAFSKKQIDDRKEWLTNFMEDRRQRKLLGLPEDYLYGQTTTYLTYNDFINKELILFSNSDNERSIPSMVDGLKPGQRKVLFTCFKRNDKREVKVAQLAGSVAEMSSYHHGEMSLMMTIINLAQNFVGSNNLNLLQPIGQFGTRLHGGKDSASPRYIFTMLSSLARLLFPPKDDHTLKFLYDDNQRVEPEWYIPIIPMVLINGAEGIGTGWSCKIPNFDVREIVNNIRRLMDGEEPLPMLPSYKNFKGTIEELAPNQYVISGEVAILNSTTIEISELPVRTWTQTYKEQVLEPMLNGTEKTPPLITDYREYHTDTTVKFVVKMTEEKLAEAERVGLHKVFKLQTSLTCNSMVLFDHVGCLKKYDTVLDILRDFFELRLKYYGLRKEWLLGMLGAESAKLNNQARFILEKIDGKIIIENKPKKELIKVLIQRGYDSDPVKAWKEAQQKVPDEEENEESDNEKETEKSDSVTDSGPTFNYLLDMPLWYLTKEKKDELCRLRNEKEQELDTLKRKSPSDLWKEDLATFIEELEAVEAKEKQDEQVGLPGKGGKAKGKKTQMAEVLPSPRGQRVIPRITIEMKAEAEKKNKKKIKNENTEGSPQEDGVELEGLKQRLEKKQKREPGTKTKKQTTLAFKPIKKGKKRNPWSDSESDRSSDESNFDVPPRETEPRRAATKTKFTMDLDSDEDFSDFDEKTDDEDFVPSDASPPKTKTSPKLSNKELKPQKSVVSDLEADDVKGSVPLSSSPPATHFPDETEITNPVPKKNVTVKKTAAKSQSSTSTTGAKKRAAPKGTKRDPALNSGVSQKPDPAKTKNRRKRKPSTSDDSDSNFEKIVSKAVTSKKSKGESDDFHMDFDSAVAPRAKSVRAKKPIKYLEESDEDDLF

Series [2] concerns the target T1, DNA topoisomerase 2-alpha. The experiment in a line: Inhibition of 150 nM recombinant human topoisomerase-2alpha catalytic activity expressed in Saccharomyces cerevisiae JEL1 harboring topoisomerase1 deletion mutant assessed as reduction in enzyme-mediated relaxed pBR322 DNA strand passage after 2 mins in presence of APP(NH)P by ethidium bromide staining based agarose gel electrophoresis. The essentials:
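Topo IIα at 150 nM with relaxed DNA as substrate, ATP replaced by the non-hydrolysable analogue APP(NH)P, so only events up to strand passage are scored. Catenated DNA is read at the gel origin against relaxed DNA bands, with no-enzyme and enzyme-only controls. Gels represent at least 3 independent experiments.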
Target sequence in this assay (P11388 whole entry, looked up, stated change not applied): as the sequence (P11388 whole entry) above

The target in series [3] is T1, DNA topoisomerase 2-alpha. Put plainly: Poison activity at recombinant human topoisomerase-2alpha expressed in Saccharomyces cerevisiae JEL1 harboring topoisomerase1 deletion mutant assessed as enzyme-mediated supercoiled pBR322 cleavable complex formation up to 10 uM after 6 mins by ethidium bromide staining based agarose gel electrophoresis. The essentials: (§2)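 Double-strand DNA cleavage by topo IIα (150 nM) on negatively supercoiled DNA, tested at 2.5, 10, 50 and 100 µM (one compound only up to 10 µM). Linear form III is resolved from forms I and II on ethidium-stained gels. Cleavage is normalised to the no-drug control set to 1, with 100 µM etoposide as reference. SD of 2-3 independent experiments.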
Target sequence in this assay (P11388 whole entry): as above

Series [4] deals with T1, DNA topoisomerase 2-alpha. The experiment in a line: Inhibition of recombinant human topoisomerase-2alpha expressed in Saccharomyces cerevisiae JEL1 harboring topoisomerase1 deletion mutant assessed as enzyme-mediated supercoiled pBR322 cleavable complex formation up to 10 uM in presence of CaCl2 by ethidium bromide staining based agarose gel electrophoresis. The essentials: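 Cleavage reactions contain CaCl2, which raises baseline topo IIα DNA cleavage about 10- to 15-fold. Enzyme at 150 nM with negatively supercoiled DNA. Xanthones are tested up to 10 µM, with no-enzyme and enzyme-only controls.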
Target sequence in this assay (P11388 whole entry): as above

Series [5] in a line: Solubility of the compound in Tris-HCl at pH 7.9 at 50 to 100 uM. It is filed as physicochemical. Conditions: buffer, pH 7.9, 100 µM.
Series [6] addresses T1, DNA topoisomerase 2-alpha. The experiment in a line: Inhibition of 150 nM recombinant human topoisomerase-2alpha catalytic activity expressed in Saccharomyces cerevisiae JEL1 harboring topoisomerase1 deletion mutant assessed as reduction in supercoiled pBR322 DNA relaxation at 10 uM after 4 mins by ethidium bromide staining based agarose gel electrophoresis. In outline:
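Control relaxation run at high enzyme (150 nM topo IIα) to match the cleavage assay. Negatively supercoiled DNA substrate, with no-enzyme and enzyme-only controls, read on gel.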
Target sequence in this assay (P11388 whole entry): as above

Series [7] addresses T1, DNA topoisomerase 2-alpha. Put plainly: Ratio of IC50 for recombinant human topoisomerase-2alpha expressed in Saccharomyces cerevisiae JEL1 harboring topoisomerase1 deletion mutant assessed as enzyme-mediated decatenation of kinetoplast DNA to IC50 for recombinant human topoisomerase-2alpha catalytic activity expressed in Saccharomyces cerevisiae JEL1 harboring topoisomerase1 deletion mutant assessed as reduction in supercoiled pBR322 DNA relaxation.
Target sequence in this assay (P11388 whole entry): as above

In series [8] the target is T1, DNA topoisomerase 2-alpha. The experiment in a line: Poison activity at recombinant human topoisomerase-2alpha expressed in Saccharomyces cerevisiae JEL1 harboring topoisomerase1 deletion mutant assessed as enzyme-mediated supercoiled pBR322 cleavable complex formation at 2.5 to 100 uM after 6 mins by ethidium bromide staining based agarose gel electrophoresis. The essentials: as §2
Target sequence in this assay (P11388 whole entry): as above

Series [9] deals with T1, DNA topoisomerase 2-alpha. The experiment in a line: Inhibition of recombinant human topoisomerase-2alpha expressed in Saccharomyces cerevisiae JEL1 harboring topoisomerase1 deletion mutant assessed as reduction in etoposide induced enzyme-mediated DNA cleavage up to 100 uM by ethidium bromide staining based agarose gel electrophoresis. The essentials:
as §1

For series [10], the target named is T1, DNA topoisomerase 2-alpha. The experiment in a line: Inhibition of 3 nM recombinant human topoisomerase-2alpha catalytic activity expressed in Saccharomyces cerevisiae JEL1 harboring topoisomerase1 deletion mutant assessed as reduction in supercoiled pBR322 DNA relaxation after 4 mins by ethidium bromide staining based agarose gel electrophoresis. In outline:
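Topo IIα at 3 nM relaxes negatively supercoiled DNA, with no-enzyme and enzyme-only controls. Supercoiled (form I) and nicked (form II) bands are resolved on gel, and IC50 is estimated from the gels. Gels represent 2-4 independent experiments.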
Target sequence in this assay (P11388 whole entry, looked up, stated change not applied): as the sequence (P11388 whole entry) above

Series [11] has as its target T1, DNA topoisomerase 2-alpha. The experiment in a line: Inhibition of recombinant human topoisomerase-2alpha expressed in Saccharomyces cerevisiae JEL1 harboring topoisomerase1 deletion mutant assessed as reduction in enzyme-mediated [gamma32P]ATP hydrolysis using relaxed pBR322 DNA as substrate after 8 mins.
Target sequence in this assay (P11388 whole entry, looked up, stated change not applied): as the sequence (P11388 whole entry) above
Series [12] addresses T1, DNA topoisomerase 2-alpha. The experiment in a line: Inhibition of recombinant human topoisomerase-2alpha expressed in Saccharomyces cerevisiae JEL1 harboring topoisomerase1 deletion mutant assessed as reduction in enzyme-mediated [gamma32P]ATP hydrolysis up to 50 uM after 8 mins.
Series [13] deals with T1, DNA topoisomerase 2-alpha. Put plainly: Inhibition of 3 nM recombinant human topoisomerase-2alpha catalytic activity expressed in Saccharomyces cerevisiae JEL1 harboring topoisomerase1 deletion mutant assessed as reduction in supercoiled pBR322 DNA relaxation at 10 uM after 4 mins by ethidium bromide staining based agarose gel electrophoresis. The essentials: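 Relaxation of negatively supercoiled plasmid by 3 nM topoisomerase IIα was read from gel mobility (supercoiled form I vs nicked form II). Controls were DNA without enzyme and enzyme-treated DNA without compound. Gels are representative of 2-4 independent experiments.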

Series [14] deals with T1, DNA topoisomerase 2-alpha. Put plainly: Inhibition of recombinant human topoisomerase-2alpha catalytic activity expressed in Saccharomyces cerevisiae JEL1 harboring topoisomerase1 deletion mutant assessed as reduction in supercoiled pBR322 DNA relaxation at 10 uM in presence of spermidine by ethidium bromide staining based agarose gel electrophoresis. The essentials: (§3)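 Negatively supercoiled plasmid relaxed by 3 nM topoisomerase IIα with polyamine (spermidine or spermine) added. Controls were DNA without enzyme and enzyme without inhibitor. Products resolved on gels with supercoiled (form I) and nicked (form II) markers, then quantified. Error bars are standard error of the mean for 2 independent experiments.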

Series [15] has as its target T1, DNA topoisomerase 2-alpha. The experiment in a line: Inhibition of recombinant human topoisomerase-2alpha catalytic activity expressed in Saccharomyces cerevisiae JEL1 harboring topoisomerase1 deletion mutant assessed as reduction in supercoiled pBR322 DNA relaxation at 10 uM in presence of spermine by ethidium bromide staining based agarose gel electrophoresis. In outline: as §3

On to `Cl.Cl.Cl.Cl.NCCCNCCCCNCCCNCC(O)COc1cc(O)c2c(=O)c3ccccc3oc2c1` (stereo not given), for which the inhibition entry in [1] and in [6] was “Active” each time. For the same compound, the half-maximal inhibitory concentration (IC50) in series [2] is < 10 µM. Further, the result in [3] was inactive. Also, the inhibition entry in series [4] is “inactive”. Moreover, in series [5], the solubility result is on record as “Insoluble”. The Ratio IC50 in [7] was 2 to 3.
Consider `NCCCNCC(O)COc1cc(O)c2c(=O)c3ccccc3oc2c1` (stereo not given), for which the inhibition result in [4] was “inactive”. Also, in series [8], the outcome was inactive. The inhibition result in series [6] and in series [9] was “Active” throughout. The half-maximal inhibitory concentration (IC50) in series [10] is 1 µM. Also, in series [7], the Ratio IC50 fell in the range of 2 to 3.
Regarding `NCCCCNCC(O)COc1cc(O)c2c(=O)c3ccccc3oc2c1` (stereo not given), in series [8], the result was inactive. Moreover, in series [10], the IC50 lay within 2.5 to 5 µM.
On to `NCCCNCCCCNCCCN` [SPERMINE], for which, in series [10], the IC50 was > 1000 µM.
Regarding `CCCCNCC(O)COc1cc(O)c2c(=O)c3ccccc3oc2c1` (stereo not given), in series [8], the outcome was inactive. In addition, the IC50 in series [10] is 100 µM.
As for `NCCCCNCCCN` [SPERMIDINE], the IC50 in [10] was > 1000 µM.
As for `NCCCCNCCCNCC(O)COc1cc(O)c2c(=O)c3ccccc3oc2c1` (stereo not given), the half-inhibitory concentration (IC50) in [2] is < 10 µM; in series [11] it was 10 µM. Besides, the inhibition entry in series [4] and in series [12] was “inactive” in each case. In series [8], the result was inactive. Also, the inhibition entry in [6] and in series [9] was “Active” in each case. Further, the Ratio IC50 in [7] is 2 to 3.
Take `O=c1c2ccccc2oc2cc(O)cc(O)c12`: the inhibition result in series [13], in [14], in [15], in [4] and in [6] was “inactive” in each case. Moreover, in series [8], the outcome was inactive. Besides, the IC50 in series [10] was ≥ 100 µM. In series [7], the Ratio IC50 fell in the range of 2 to 3.
